Values after ≈ are worked out from the molar mass of the structure shown. Active and inactive are the calls of the source. How the calls were made is not given here. A value given as a limit tells only on which side of the number the result lay.

From ChEMBL document CHEMBL2321876 come the findings set out here.

The subject of assay [1] is Mycobacterium tuberculosis. The assay is described as follows: Bacteriostatic activity against Mycobacterium tuberculosis H37Rv using iron-replete GAST media after 10 to 14 days by broth microdilution assay. The class given is functional. In a few lines: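 Broth microdilution in GAST supplemented with 200 μM FeCl₃, in quadruplicate, with compounds from DMSO stocks and DMSO-matched controls. Isoniazid served as positive control. Inoculum 10⁴–10⁵ cells/assay, 100 μL/well, 37 °C. OD₆₂₀ was read at 10–14 days, when untreated controls reached 0.2–0.3.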

Assay [2] relates to Mycobacterium tuberculosis. Description: Bacteriostatic activity against Mycobacterium tuberculosis H37Rv using iron-deficient GAST media after 10 to 14 days by broth microdilution assay. The class given is functional. In a few lines:
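Broth microdilution in iron-deficient GAST, in quadruplicate, with compounds from DMSO stocks and DMSO-matched control wells. Isoniazid served as positive control. Initial density 10⁴–10⁵ cells/assay, 100 μL/well, 37 °C. Growth was read as OD at 620 nm at 10–14 days, when untreated controls reached OD₆₂₀ 0.2–0.3.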

Assay [3] concerns Acinetobacter baumannii. Description: Antibacterial activity against Acinetobacter baumannii ATCC 19606 using iron-replete M9 minimal media after 15 hrs by broth microdilution assay. The class given is functional, organism-based. The note with it: ATCC 19606 = CIP 70.34 = JCM 6841. In a few lines:
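ATCC 19606 grown overnight at 30 °C on LB agar, washed twice in dipyridyl-containing M9/casamino acids medium, then diluted to A600 0.0003 in M9 minimal medium with 0.2% casamino acids plus 200 μM FeCl3. Inhibitors from DMSO at 100 μM final, in triplicate. Controls were tetracycline (100 ng/mL) and 1% DMSO. Incubated at 30 °C, A600 measured at 15 h.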

In assay [4] the test system is Acinetobacter baumannii. Description: Antibacterial activity against Acinetobacter baumannii ATCC 19606 using iron-deficient M9 minimal media after 15 hrs by broth microdilution assay. The assay is classed as functional, organism-based. Conditions: ATCC 19606 = CIP 70.34 = JCM 6841. In a few lines: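 ATCC 19606 grown overnight at 30 °C on LB agar, washed twice and resuspended in M9 minimal medium with 0.2% casamino acids and 200 μM dipyridyl. Inoculated at A600 0.0003 in this medium plus 1 μM FeCl3. Inhibitors from DMSO at 100 μM final, in triplicate. Tetracycline (100 ng/mL) and 1% DMSO as controls. Incubated at 30 °C; A600 read at 15 h.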

Assay [5] can be described thus: Displacement of Fl-Sal-AMS from Mycobacterium tuberculosis MbtA expressed in Escherichia coli after 30 mins by fluorescence polarization assay.
Assay [6] in a line: Displacement of Fl-Sal-AMS from Acinetobacter baumanni BasE expressed in Escherichia coli after 30 mins by fluorescence polarization assay. The arrangement: species or system Acinetobacter baumannii. Conditions: read-out: Kd.
A short description of assay [7]: Selectivity ratio of Kd for Mycobacterium tuberculosis MbtA to Kd for Acinetobacter baumanni BasE.

For `CCOC(=O)c1cc(-c2ccc(Cl)s2)nc2c1cnn2Cc1ccncc1`, the MIC99 in assay [1] and in assay [2] was 25 µM (≈ 9.97 µg/mL) in each case.

For the compound `CCOC(=O)c1cc(-c2ccccc2)nc2c1cnn2Cc1ccncc1`, the result in assay [3] and in assay [4] was inactive. For the same compound, the dissociation constant (Kd) in assay [5] was greater than 100000 nM; in assay [6], 2160 nM. Moreover, the MIC99 was 125 µM (≈ 44.8 µg/mL) in assay [1] and greater than 125 µM in assay [2].

As to `O=C(O)c1cc(-c2ccccc2)nc2c1cnn2Cc1ccncc1`, the result in assay [3] and in assay [4] was inactive. In addition, the MIC99 in assay [1] and in assay [2] was greater than 125 µM in each case.

With `CCOC(=O)c1cc(-c2ccc(C(=O)c3ccccc3)cc2)nc2c1cnn2Cc1ccncc1`, the MIC99 in assay [1] and in assay [2] was greater than 125 µM in each case.

Consider `O=C(c1ccccc1)c1ccc(-c2cc(C(=O)O)c3cnn(Cc4ccncc4)c3n2)cc1`, for which the outcome in assay [3] and in assay [4] was inactive. For the same compound, the MIC99 in assay [1] and in assay [2] was greater than 125 µM each time.

Take `CCOC(=O)c1cc(-c2ccc(Oc3ccccc3)cc2)nc2c1cnn2Cc1ccncc1`: the MIC99 in assay [1] came to 100 µM (≈ 45 µg/mL); in assay [2], 50 µM (≈ 22.5 µg/mL).

With `O=C(O)c1cc(-c2ccc(OCc3ccccc3)cc2)nc2c1cnn2Cc1ccncc1`, the outcome in assay [3] and in assay [4] was inactive. The Selectivity ratio in assay [7] amounted to 1000. Besides, the results for the Kd in assay [5] and in assay [6] were 5400 nM and 2.14 nM, respectively.

Regarding `O=C(O)c1cc(C#Cc2ccccc2)nc2c1cnn2Cc1ccncc1`, the result in assay [3] and in assay [4] was inactive. Further, the results for the Kd in assay [5] and in assay [6] were 3000 nM and 421 nM, respectively.

With `O=C(O)c1cc(-c2cn[nH]c2)nc2c1cnn2Cc1ccncc1`, the outcome in assay [3] and in assay [4] was inactive. Besides, the values for the dissociation constant (Kd) in assay [5] and in assay [6] were 27900 nM and 2300 nM, respectively.

Consider `O=C(O)c1cc(-c2cccc(O)c2)nc2c1cnn2Cc1ccncc1`, for which the outcome in assay [3] and in assay [4] was inactive. Besides, the equilibrium dissociation constant (Kd) was 7670 nM in assay [5] and 124 nM in assay [6].

Take `O=C(O)c1cc(-c2ccc(Oc3ccccc3)cc2)nc2c1cnn2Cc1ccncc1`: the outcome in assay [3] and in assay [4] was inactive. Also, the MIC99 in assay [1] and in assay [2] was 25 µM (≈ 10.6 µg/mL) each time.

On to `O=C(NC1CC1)c1cc(-c2ccccc2)nc2c1cnn2Cc1ccncc1`, for which the outcome in assay [3] and in assay [4] was inactive. The Kd in assay [5] is greater than 100000 nM; in assay [6], 150 nM.

For `O=C(O)c1cc(-c2ccccc2)nc2c1cnn2Cc1ccc(O)cc1`, the result in assay [3] and in assay [4] was inactive. The Kd in assay [5] was greater than 100000 nM; in assay [6], 556 nM.

For `CN(C)C(=O)c1cc(-c2ccccc2)nc2c1cnn2Cc1ccncc1`, the outcome in assay [3] and in assay [4] was inactive. Besides, the dissociation constant Kd in assay [5] is greater than 50000 nM; in assay [6], 334 nM.

On to `O=C(O)c1cc(-c2cncc3ccccc23)nc2c1cnn2Cc1ccncc1`, for which the result in assay [3] and in assay [4] was inactive. Also, the Kd in assay [5] is greater than 100000 nM; in assay [6] it was 7730 nM.

Consider `O=C(O)c1cc(-c2ccc3[nH]ccc3c2)nc2c1cnn2Cc1ccncc1`, for which the result in assay [3] and in assay [4] was inactive. Besides, the Kd came out at 2900 nM in assay [5] and 61.8 nM in assay [6].

`O=C(O)c1cc(N2CCOCC2)nc2c1cnn2Cc1ccncc1`: the result in assay [3] and in assay [4] was inactive. Also, the dissociation constant (Kd) in assay [5] turned out to be 29100 nM; in assay [6], 1450 nM.

In the case of `O=C(O)c1cc(-c2cncnc2)nc2c1cnn2Cc1ccncc1`, the result in assay [3] and in assay [4] was inactive. In addition, the Kd in assay [5] is 13600 nM; in assay [6], 583 nM.

Regarding `O=C(O)c1cc(-c2cccc(-c3ccccc3)c2)nc2c1cnn2Cc1ccncc1`, the outcome in assay [3] and in assay [4] was inactive. Moreover, the Kd in assay [5] stood at 3600 nM; in assay [6] it was 164 nM.

As to `CCCNC(=O)c1cc(-c2ccccc2)nc2c1cnn2Cc1ccncc1`, the outcome in assay [3] and in assay [4] was inactive. For the same compound, the results for the dissociation constant (Kd) in assay [5] and in assay [6] were greater than 50000 nM and 249 nM, respectively.

With `CNC(=O)c1cc(-c2ccccc2)nc2c1cnn2Cc1ccncc1`, the result in assay [3] and in assay [4] was inactive. Further, the figures for the Kd in assay [5] and in assay [6] were greater than 50000 nM and 420 nM, respectively.

With `O=C(O)c1cc(-c2cccc3cccnc23)nc2c1cnn2Cc1ccncc1`, the result in assay [3] and in assay [4] was inactive. Further, the results for the equilibrium dissociation constant (Kd) in assay [5] and in assay [6] were 22500 nM and 776 nM, respectively.

For `Nc1ccc(-c2cc(C(=O)O)c3cnn(Cc4ccncc4)c3n2)cc1`, the result in assay [3] and in assay [4] was inactive. The equilibrium dissociation constant (Kd) is 4080 nM in assay [5] and 78.2 nM in assay [6].

Turning to `O=C(O)c1cc(-c2ccc(CO)cc2)nc2c1cnn2Cc1ccncc1`, the outcome in assay [3] and in assay [4] was inactive. Besides, the equilibrium dissociation constant (Kd) in assay [5] came out at 3700 nM; in assay [6], 247 nM.

As to `O=C(O)c1cc(-c2ccc(F)cc2)nc2c1cnn2Cc1ccncc1`, the outcome in assay [3] and in assay [4] was inactive. Besides, the figures for the dissociation constant Kd in assay [5] and in assay [6] were 1890 nM and 28 nM, respectively.

For the compound `O=C(O)c1cc(-c2ccc(Cl)s2)nc2c1cnn2Cc1ccncc1`, the outcome in assay [3] and in assay [4] was inactive. Further, the MIC99 in assay [1] and in assay [2] was 50 µM (≈ 18.5 µg/mL) each time.
